# What was measured:
# [1] = (§1) In vitro antagonist activity, Inhibition of angiotensin II (50 nM) mediated increase in cytosolic [Ca2+] conc. in PLC-PRF-5 cells; format: functional, cell-based; settings: Homo sapiens
# Procedure, shortened: (§2)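 PLC-PRF-5 cells were preincubated with compound, then stimulated with 50 nM angiotensin II. The rise in intracellular cytosolic Ca2+ concentration was measured, and inhibition of that rise is given as IC50.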
# [2] = target: T1, Type-1 angiotensin II receptor (Homo sapiens, UniProt P30556); test: Binding affinity against AT1 in human hepatoma cell line, PLC-PRF-5
# T1 sequence (P30556 whole entry): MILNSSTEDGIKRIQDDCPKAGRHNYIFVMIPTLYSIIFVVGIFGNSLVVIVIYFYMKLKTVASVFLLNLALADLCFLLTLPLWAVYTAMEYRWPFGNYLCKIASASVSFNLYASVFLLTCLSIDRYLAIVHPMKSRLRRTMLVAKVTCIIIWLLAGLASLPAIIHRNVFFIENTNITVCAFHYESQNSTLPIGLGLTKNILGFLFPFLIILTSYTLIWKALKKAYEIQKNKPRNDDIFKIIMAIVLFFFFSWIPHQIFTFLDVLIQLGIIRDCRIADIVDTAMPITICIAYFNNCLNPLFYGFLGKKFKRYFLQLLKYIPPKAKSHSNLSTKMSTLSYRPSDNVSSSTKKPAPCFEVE
# Procedure, shortened: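 Crude membranes from PLC-PRF human hepatoma cells were prepared by lysis in ice-cold Tris/HCl 50 mM, MgCl2 2 mM, pH 7.4, then spun at 30000g. 100 µg protein was incubated 1 h at 25 °C with 3 nM [3H]AII. Nonspecific binding was taken with 1 µM losartan. Compounds were tested at 10-10–10-5 M, with filtration and scintillation counting.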
# Angiotensin II receptor = target: T2, Angiotensin II receptor (Homo sapiens, UniProt P30556+P50052); test: as §1; format: functional, cell-based; procedure, shortened: as §2
# T2 sequence (P30556 whole entry): T1 sequence (P30556 whole entry)
# T2 sequence (P50052 whole entry): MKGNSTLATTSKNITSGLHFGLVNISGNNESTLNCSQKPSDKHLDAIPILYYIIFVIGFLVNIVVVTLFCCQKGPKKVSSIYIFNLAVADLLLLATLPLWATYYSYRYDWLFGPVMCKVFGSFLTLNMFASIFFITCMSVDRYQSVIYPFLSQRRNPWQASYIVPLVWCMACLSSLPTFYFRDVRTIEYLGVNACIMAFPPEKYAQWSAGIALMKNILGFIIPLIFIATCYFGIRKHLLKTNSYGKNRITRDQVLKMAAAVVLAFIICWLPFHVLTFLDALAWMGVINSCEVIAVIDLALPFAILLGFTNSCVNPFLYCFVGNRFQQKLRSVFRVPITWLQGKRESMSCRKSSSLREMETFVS
IC50 [1] [nM],Ki [2] [nM],IC50 (Angiotensin II receptor) [nM],Compound
,> 10000,,CCCCN1C(=O)C2(CCCC2)C(=O)N1Cc1ccc(-c2ccccc2C#N)cc1
,> 10000,,CCCCN1C(=O)C2(CCCC2)C(=O)N1Cc1ccc(-c2ccccc2S(=O)(=O)NC(C)(C)C)cc1
,,89,O=C1N(Cc2ccc(-c3ccccc3-c3nn[nH]n3)cc2)N(c2ccccc2)C(=O)C12CCCC2
,> 10000,,CCCCN1C(=O)C2(CCCC2)C(=O)N1Cc1ccc(-c2ccccc2)cc1
,13,15,CCCCC(=O)NS(=O)(=O)c1ccccc1-c1ccc(CN2C(=O)C3(CCCC3)C(=O)N2CCCC)cc1
,3160,,CCCCN1C(=O)C2(CCCC2)C(=O)N1Cc1ccc(-c2ccccc2C(=O)O)cc1

# The next lines start with the compound.
Compound,IC50 [1] [nM],Ki [2] [nM],IC50 (Angiotensin II receptor) [nM]
CCCCN1C(=O)C(C)(CCCC)C(=O)N1Cc1ccc(-c2ccccc2S(=O)(=O)NC(=O)c2ccccc2)cc1 (configuration not stated),33,32,
CCCCN1C(=O)C2(CCCC2)C(=O)N1Cc1ccc(-c2ccccc2-c2nn[nH]n2)cc1,,25,22
CCCCN1C(=O)C2(CCCC2)C(=O)N1Cc1ccc(-c2ccccc2S(=O)(=O)NC(=O)NC2CCCCC2)cc1,,32,38
O=C1N(Cc2ccccc2)N(Cc2ccc(-c3ccccc3-c3nn[nH]n3)cc2)C(=O)C12CCCC2,,402,
CCCCN1C(=O)C2(CCCC2)C(=O)N1Cc1ccc(NC(=O)c2ccccc2C(=O)O)cc1,,398,
CCCCN1C(=O)C(C)(C)C(=O)N1Cc1ccc(-c2ccccc2S(=O)(=O)NC(=O)c2ccccc2)cc1,,42,26
CCCCN1C(=O)C2(CCCC2)C(=O)N1Cc1ccc(C(=O)Nc2ccccc2C(=O)O)cc1,,2000,
CCCCN1C(=O)C2(CCCC2)C(=O)N1Cc1ccc(-c2ccccc2S(N)(=O)=O)cc1,,> 10000,
CCCCCN1C(=O)C2(CCCC2)C(=O)N1Cc1ccc(-c2ccccc2S(=O)(=O)NC(=O)c2ccccc2)cc1,,25,28
Cc1ccc(N2C(=O)C3(CCCC3)C(=O)N2Cc2ccc(-c3ccccc3-c3nn[nH]n3)cc2)cc1,,381,
CCCCN1C(=O)C2(CCCC2)C(=O)N1Cc1ccc(C(=O)Nc2cccc(C(=O)O)c2)cc1,,> 10000,
CCCCN1C(=O)C2(CCCC2)C(=O)N1Cc1ccc(-c2ccccc2S(=O)(=O)NC(=O)c2ccccc2)cc1,,10,12
CCCN1C(=O)C2(CCCC2)C(=O)N1Cc1ccc(-c2ccccc2S(=O)(=O)NC(=O)c2ccccc2)cc1,,40,52
